Format in all cases: functional, cell-based
One assay relates to HT-29. In words: Cytotoxicity against human HT-29 cells assessed as growth inhibition after 72 hrs by MTT assay. The following applies: HT-29, 72 h. Put shortly:
(§1)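 MTT read-out of cell growth, method as in an earlier report. IC50 is the concentration giving 50% inhibition of cell growth. Etoposide and cisplatin were run as positive controls.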
Background: Tetrazolium assays rely on reduction of a dye to a coloured formazan, in cell work by metabolically active cells.

The next assay concerns P388. Description: Cytotoxicity against mouse P388 cells assessed as growth inhibition after 72 hrs by MTT assay. The following applies: P388, 72 h. Put shortly: as §1
The nature of assay [1]: Cytotoxicity against human HONE1 cells assessed as growth inhibition after 72 hrs by MTT assay. The following applies: HONE1, 72 h. The method, boiled down: as §1
Another assay relates to MCF7. Description: Cytotoxicity against human MCF7 cells assessed as growth inhibition after 72 hrs by MTT assay. The following applies: MCF7, 72 h. The method, boiled down:
as §1

What is called IC50 is the point on the concentration scale where inhibition reaches its midpoint.

On to `CC(=O)O[C@H]1[C@H](OC(C)=O)[C@]2(C)O[C@]3(COC(=O)C3)C[C@H](OC(=O)c3ccccc3)[C@]2(C)[C@H]2CCC=C(C)[C@]12C`, for which the IC50 in the assay on HT-29 came to 4.1 µM; in the assay with P388 it was 5.2 µM; in assay [1], 4.2 µM; in the assay with MCF7, 6 µM.
For the compound `CC1=CCC[C@H]2[C@@]1(C)[C@@H](OC(=O)c1ccccc1)[C@H](OC(=O)C(O)C(C)C)[C@](C)(O)[C@]2(C)/C=C/C1=CC(=O)OC1` (stereo partly specified), the IC50 amounted to 6.4 µM with HT-29, 7.1 µM in the assay on P388, 3.9 µM in assay [1] and 7.7 µM in the assay with MCF7.
Consider `CC1=CCC[C@H]2[C@@]1(C)[C@@H](OC(=O)c1cccnc1)[C@H](OC(=O)c1ccccc1)[C@]1(C)O[C@]3(COC(=O)C3)C[C@H](OC(=O)c3cccnc3)[C@]21C`, for which the IC50 turned out to be 4.7 µM in the assay with HT-29, 5.8 µM with P388, 3.5 µM in assay [1] and 5.7 µM with MCF7.
As for `COc1cc([C@@H]2c3cc4c(cc3[C@@H](O[C@@H]3O[C@@H]5CO[C@@H](C)O[C@H]5[C@H](O)[C@H]3O)[C@H]3COC(=O)[C@H]23)OCO4)cc(OC)c1O` [ETOPOSIDE], the IC50 came out at 2 µM in the assay on HT-29, 1.3 µM in the assay with P388, 1.2 µM in assay [1] and 2.2 µM in the assay with MCF7.

These data come from ChEMBL document CHEMBL3774334, “New cytotoxic neo-clerodane diterpenoids from Scutellaria strigillosa” (Bioorg Med Chem Lett, 2016).
